Assay results: ChEMBL document CHEMBL1126868, “Inhibitors of blood platelet cAMP phosphodiesterase. 4. Structural variation of the side-chain terminus of water-soluble 1,3-dihydro-2H-imidazo[4,5-b]quinolin-2-one derivatives” (J Med Chem, 1993)
Values joined by “and” are separate entries in the source; they are usually repeats but may differ in a detail not shown here. Equal values may be shown once.

Experiments:
[1] = % metabolized in monkey S-9 after 2 hours (1 ug/ml); format: ADME; conditions: simiiformes, monkey S-9 fraction; read-out: Activity
Method in brief: (§1)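 Monkey liver homogenised at 0 °C in 3 volumes isotonic KCl (0.05 M phosphate, pH 7.4), spun 9000g 30 min to give S-9. Triplicate incubations at 37 °C for 2 h with cofactor mix (glucose-6-phosphate, NADP, nicotinamide, MgCl2), final drug 1 or 10 μg/mL. Parent measured by fluorescence HPLC after MeOH protein precipitation; % metabolized = 100% minus % remaining at 2 h versus t=0.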

Homo sapiens [2] = organism: Homo sapiens; experiment: Inhibition of human platelet aggregation induced by ADP after 15 min incubation with platelet rich plasma; format: functional; conditions: 0.25 h
Method in brief: (§2)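 Human platelet-rich plasma was preincubated with drug for 3 min (standard) or 15 min, then aggregation was induced with 5.86 μM ADP. Aggregation at a range of drug concentrations was compared with vehicle-treated controls, and IC50 was taken from dose-response curves. Values are single, duplicate or triplicate (with SD) determinations.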

Homo sapiens [3] = organism: Homo sapiens; experiment: Inhibition of human platelet aggregation induced by ADP after 3 min incubation with platelet rich plasma; format: functional; conditions: 0.05 h; method in brief: as §2
Phosphodiesterase 3 [4] = molecular target: T1, Phosphodiesterase 3 (Homo sapiens, UniProt Q14432+Q13370); experiment: Inhibition of human platelet aggregation cAMP PDE in vitro; format: functional
Method in brief: (§3)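 Human platelet cAMP PDE assay run as in an earlier protocol, except that the [3H]adenosine product was resolved on DEAE Sephadex. Values are means of duplicate (deviation under 50% of mean) or triplicate determinations.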

[5] = Aqueous solubility; format: physicochemical; conditions: read-out: S
Method in brief: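 A 10-mg sample was placed in 0.5 mL water and diluted stepwise up to 10 mL, or until it dissolved. Solubility is reported in mg/mL.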

[6] = % metabolized in monkey S-9 after 2 hours (10 ug/ml); format: ADME; conditions: simiiformes, monkey S-9 fraction; read-out: Activity; method in brief: as §1
[7] = half-life (t1/2 min); format: ADME; conditions: for T1/2: 2 h
Method in brief: (§4)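 Same monkey liver S-9 incubation (37 °C, final drug 1 or 10 μg/mL, triplicate). Aliquots taken at 0, 15, 30, 60, 90 and 120 min, quenched with MeOH and analysed for parent by fluorescence HPLC peak height. Half-life = ln 2 divided by the slope of a least-squares linear regression of peak height against time.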

[8] = t1/2 (min); format: ADME; method in brief: as §4
[9] = % metabolized in monkey S-9 after 2 hours (10 ug/mL); format: ADME; conditions: simiiformes, monkey S-9 fraction; read-out: Activity; method in brief: as §1
Phosphodiesterase 3 [10] = molecular target: T1, Phosphodiesterase 3; experiment: Inhibition of human blood platelet c-AMP phosphodiesterase; format: functional; method in brief: as §3

| SMILES | metabolised at 2 h, 1 ug/ml [1] [%] | IC50 (Homo sapiens [2]) [µM] | IC50 (Homo sapiens [3]) [µM] | IC50 (Phosphodiesterase 3 [4]) [µM] | solubility [5] [µg/mL] | metabolised at 2 h, 10 ug/ml [6] [%] | half-life [7] [h] | half-life [8] [h] | metabolised at 2 h, 10 ug/mL [9] [%] | IC50 (Phosphodiesterase 3 [10]) [µM] | T1/2 [7] |
| --- | --- | --- | --- | --- | --- | --- | --- | --- | --- | --- | --- |
| Cl.O=C(NCCCOc1ccc2[nH]c3nc(O)nc-3cc2c1)N1CCN(CC2CCCCC2)CC1 | 58.5 | 0.018 | 0.072 | 0.00113 | > 20000 | 23.6 | – | – | – | – | – |
| Cl.O=S(=O)(CCCOc1ccc2[nH]c3nc(O)nc-3cc2c1)C1CCN(CC2CCCCC2)CC1 | – | 0.0084 | 0.03 | 0.00113 | > 10000 | 15.2 | 7.55 | – | – | – | – |
| Cl.Oc1nc2cc3cc(OCCCc4nnnn4C4CCN(Cc5ccccc5)CC4)ccc3[nH]c-2n1 | 7.2 | 0.004 | 0.039 | 0.00084 | > 10000 | – | 15.8 | – | – | – | – |
| Cl.O=S(=O)(CCCOc1ccc2[nH]c3nc(O)nc-3cc2c1)C1CCN(Cc2ccccc2)CC1 | 25.2 | 0.0064 | 0.025 | 0.00063 | > 10000 | 9.6 | – | – | – | – | – |
| Cl.Oc1nc2cc3cc(OCCCc4nnnn4C4CCN(Cc5ccc(F)cc5)CC4)ccc3[nH]c-2n1 | 4.9 | 0.008 | 0.032 | 0.00103 | > 10000 | – | 24.6 | – | – | – | – |
| CCC(CC)CN1CCC(n2nnnc2CCCOc2ccc3[nH]c4nc(O)nc-4cc3c2)CC1.Cl | 31.3 | 0.003 | 0.012 | 0.00081 | > 10000 | – | 3.37 | – | – | – | – |
| Cl.Oc1nc2cc3cc(OCCCc4nnnn4C4CCN(CC5CCCCC5)CC4)ccc3[nH]c-2n1 | 22.9 | 0.003 | 0.016 | 0.00081 | > 10000 | – | 5.13 | – | – | – | – |
| Cl.O=C(NCCCOc1ccc2[nH]c3nc(O)nc-3cc2c1)N1CCN(Cc2ccc(F)cc2)CC1 | – | 0.05 | 0.35 | 0.00278 | > 20000 | 70 | 1.08 | – | – | – | – |
| CCC(CC)CN1CCN(C(=O)NCCCOc2ccc3[nH]c4nc(O)nc-4cc3c2)CC1.Cl | – | 0.007 | 0.042 | 0.00125 | > 20000 | 37.3 | 2.68 | – | – | – | – |
| CCC(CC)CN1CCN(S(=O)(=O)CCCOc2ccc3[nH]c4nc(O)nc-4cc3c2)CC1.Cl | – | 0.04 | 0.16 | 0.00514 | > 10000 | 38.8 | 2.87 | – | – | – | – |
| Cl.O=S(=O)(CCCOc1ccc2[nH]c3nc(O)nc-3cc2c1)N1CCN(CC2CCCCC2)CC1 | – | 0.06 | 0.11 | 0.00256 | > 20000 | 49.4 | 2.02 | – | – | – | – |
| Cl.O=C(NCCCOc1ccc2[nH]c3nc(O)nc-3cc2c1)N1CCN(Cc2ccccc2)CC1 | – | 0.05 | 0.31 | 0.00111 | > 20000 | 46.8 | 2.17 | – | – | – | – |
| Cl.O=S(=O)(CCCOc1ccc2[nH]c3nc(O)nc-3cc2c1)C1CCN(Cc2ccc(F)cc2)CC1 | – | 0.0084 | 0.02 | – | > 10000 | – | – | 2 | 53 | 0.001 | – |
| CCC(CC)CN1CCC(S(=O)(=O)CCCOc2ccc3[nH]c4nc(O)nc-4cc3c2)CC1.Cl | 17 | 0.009 | 0.039 | 0.00113 | < 10000 | 22.4 | 6.08 | – | – | – | 7.05 h |
| Cl.O=S(=O)(CCCOc1ccc2[nH]c3nc(O)nc-3cc2c1)N1CCN(Cc2ccc(F)cc2)CC1 | 29.4 | 0.035 | 0.28 | 0.00496 | > 20000 | 18 | 6.75 | – | – | – | 4.02 h |
| Cl.O=S(=O)(CCCOc1ccc2[nH]c3nc(O)nc-3cc2c1)N1CCN(Cc2ccccc2)CC1 | 67.7 | 0.06 | 0.13 | 0.00542 | > 20000 | 21.2 | – | – | – | – | – |
| O=C(CCCOc1ccc2[nH]c3nc(O)nc-3cc2c1)N1CCN(CC2CCCCC2)CC1 | 40.6 | – | – | – | – | 21.7 | – | – | – | – | 5.55 h and 2.4 h |
